Legend:
Cavia porcellus [1] = species: Cavia porcellus; assay: Inotropic effect in electrically driven left atrium from reserpine-treated guinea pig at the concentration of 10 e-4 M; type: functional, Cardiac atrium
How it was run: (§1)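 Atria from reserpine-pretreated guinea pigs (2 mg/kg ip, 48 and 24 h), tyramine-unresponsive only. Left atrium loaded 0.5 g, paced at 1.5 Hz with 3-ms square pulses at 10–20% above threshold. Equilibrated 90 min. Agents added cumulatively, 5 min per concentration. Isometric developed tension expressed as % increase over control.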

Cavia porcellus [2] = species: Cavia porcellus; assay: Inotropic effect in electrically driven left atrium from reserpine-treated guinea pig at the concentration of 2 x 10 e-3 M; type: functional, Cardiac atrium; how it was run: as §1
Cavia porcellus [3] = species: Cavia porcellus; assay: Inotropic effect in electrically driven left atrium from reserpine-treated guinea pig at the concentration of 5 x 10 e-5 M; type: functional, Cardiac atrium; how it was run: as §1
Cavia porcellus [4] = species: Cavia porcellus; assay: Inotropic effect in electrically driven left atrium from reserpine-treated guinea pig without 8-phenyl theophylline at the concentration of 2 x 10 e-3 M; type: functional, Cardiac atrium
How it was run: (§2)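 Paced left atrium from reserpine-pretreated, tyramine-unresponsive guinea pigs (0.5 g load, 1.5 Hz, 3-ms pulses). Cumulative additions of agent, 5 min each, with no 8-phenyltheophylline present. Developed tension as % increase over control. Mean ± SEM of six assays from six experiments; Student's t test against the 8-phenyltheophylline-treated preparations.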

Cavia porcellus [5] = species: Cavia porcellus; assay: Inotropic effect in electrically driven left atrium from reserpine-treated guinea pig without 8-phenyl theophylline at the concentration of 5 x 10 e-4 M; type: functional, Cardiac atrium; how it was run: as §2
Cavia porcellus [6] = species: Cavia porcellus; assay: Inotropic effect in electrically driven left atrium from reserpine-treated guinea pig without 8-phenyl theophylline at the concentration of 5 x 10 e-5 M; type: functional, Cardiac atrium; how it was run: as §2
Cavia porcellus [7] = species: Cavia porcellus; assay: Inotropic response in electrically driven left atrium from reserpine-treated guinea pig without ADA at the concentration of 5 x 10 e-5 M; type: functional, Cardiac atrium
How it was run: (§3)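 Control arm: electrically driven left atrium (1.5 Hz, 3-ms pulses, 0.5 g load) from guinea pigs given reserpine 2 mg/kg ip at 48 and 24 h, tyramine-unresponsive; no adenosine deaminase. Cumulative additions after 90 min equilibration, 5 min per concentration. Isometric developed tension, % over control; six assays from six experiments.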

Cavia porcellus [8] = species: Cavia porcellus; assay: Inotropic response in electrically driven left atrium from reserpine-treated guinea pig with ADA (2 units/ml) at the concentration of 10 e-4 M; type: functional, Cardiac atrium
How it was run: (§4)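 Reserpinized guinea pigs (2 mg/kg ip, 48 and 24 h before death), tyramine-unresponsive atria. Electrically driven left atrium (1.5 Hz, 3-ms pulses, 0.5 g load) preincubated 20 min with adenosine deaminase after 90 min equilibration. Agents added cumulatively, 5 min per concentration. Developed tension recorded isometrically, % increase over control or % inhibition; six assays from six experiments, Student's t test.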

Cavia porcellus [9] = species: Cavia porcellus; assay: Inotropic effect in electrically driven left atrium from reserpine-treated guinea pig at the concentration of 10 e-3 M; type: functional, Cardiac atrium; how it was run: as §1
Cavia porcellus [10] = species: Cavia porcellus; assay: Inotropic response in electrically driven left atrium from reserpine-treated guinea pig without VER at the concentration of 10 e-3 M; type: functional, Cardiac atrium
How it was run: (§5)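 Control arm without verapamil: left atrium from reserpinized guinea pigs (2 mg/kg ip, 48 and 24 h before), tyramine-unresponsive, paced at 1.5 Hz (3-ms pulses). Agents added cumulatively after 90 min equilibration, recorded 5 min each. Isometric developed tension as % increase over control; seven assays from seven experiments.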

Cavia porcellus [11] = species: Cavia porcellus; assay: Inotropic response in electrically driven left atrium from reserpine-treated guinea pig without VER at the concentration of 10 e-4 M; type: functional, Cardiac atrium; how it was run: as §5
Cavia porcellus [12] = species: Cavia porcellus; assay: Inotropic response in electrically driven left atrium from reserpine-treated guinea pig without VER at the concentration of 10 e-5 M; type: functional, Cardiac atrium; how it was run: as §5
Cavia porcellus [13] = species: Cavia porcellus; assay: Inotropic response in electrically driven left atrium from reserpine-treated guinea pig without VER at the concentration of 2 x 10 e-3 M; type: functional, Cardiac atrium; how it was run: as §5
Cavia porcellus [14] = species: Cavia porcellus; assay: Inotropic response in electrically driven left atrium from reserpine-treated guinea pig without VER at the concentration of 5 x 10 e-4 M; type: functional, Cardiac atrium; how it was run: as §5
Cavia porcellus [15] = species: Cavia porcellus; assay: Inotropic response in electrically driven left atrium from reserpine-treated guinea pig without VER at the concentration of 5 x 10 e-5 M; type: functional, Cardiac atrium; how it was run: as §5
Cavia porcellus [16] = species: Cavia porcellus; assay: Inotropic response in electrically driven left atrium from reserpine-treated guinea pig with ADA (2 units/ml) at the concentration of 2 x 10 e-3 M; type: functional, Cardiac atrium; how it was run: as §4
Cavia porcellus [17] = species: Cavia porcellus; assay: Inotropic response in electrically driven left atrium from reserpine-treated guinea pig with ADA (2 units/ml) at the concentration of 5 x 10 e-4 M; type: functional, Cardiac atrium; how it was run: as §4
Cavia porcellus [18] = species: Cavia porcellus; assay: Inotropic response in electrically driven left atrium from reserpine-treated guinea pig with ADA (2 units/ml) at the concentration of 5 x 10 e-5 M; type: functional, Cardiac atrium; how it was run: as §4
Cavia porcellus [19] = species: Cavia porcellus; assay: Inotropic response in electrically driven left atrium from reserpine-treated guinea pig with VER (10 e-7) at the concentration of 10 e-4 M; type: functional, Cardiac atrium
How it was run: (§6)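 Left atrium from reserpine-treated guinea pigs (2 mg/kg ip, 48 and 24 h prior; tyramine 2 μg/mL check), paced at 1.5 Hz with 3-ms pulses. Verapamil 0.1 μM added 10 min before cumulative agent additions (5 min each), after 90 min equilibration. Isometric developed tension as % increase over control; seven assays from seven experiments.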

Cavia porcellus [20] = species: Cavia porcellus; assay: Inotropic response in electrically driven left atrium from reserpine-treated guinea pig with VER (10 e-7) at the concentration of 2 x 10 e-3 M; type: functional, Cardiac atrium; how it was run: as §6
Cavia porcellus [21] = species: Cavia porcellus; assay: Inotropic response in electrically driven left atrium from reserpine-treated guinea pig with VER (10 e-7) at the concentration of 5 x 10 e-4 M; type: functional, Cardiac atrium; how it was run: as §6
Cavia porcellus [22] = species: Cavia porcellus; assay: Inotropic response in electrically driven left atrium from reserpine-treated guinea pig with VER (10 e-7) at the concentration of 5 x10 e-5 M; type: functional, Cardiac atrium; how it was run: as §6
Cavia porcellus [23] = species: Cavia porcellus; assay: Inotropic response in electrically driven left atrium from reserpine-treated guinea pig without ADA at the concentration of 10 e-3 M; type: functional, Cardiac atrium; how it was run: as §3
Cavia porcellus [24] = species: Cavia porcellus; assay: Inotropic response in electrically driven left atrium from reserpine-treated guinea pig without ADA at the concentration of 10 e-4 M; type: functional, Cardiac atrium; how it was run: as §3
Cavia porcellus [25] = species: Cavia porcellus; assay: Inotropic response in electrically driven left atrium from reserpine-treated guinea pig without ADA at the concentration of 10 e-5 M; type: functional, Cardiac atrium; how it was run: as §3
Cavia porcellus [26] = species: Cavia porcellus; assay: Inotropic response in electrically driven left atrium from reserpine-treated guinea pig without ADA at the concentration of 2 x 10 e-3 M; type: functional, Cardiac atrium; how it was run: as §3
Cavia porcellus [27] = species: Cavia porcellus; assay: Effect on contractile force of spontaneously beating atria from reserpine treated guinea pigs at the concentration of 10 e-3 M; type: functional
Cavia porcellus [28] = species: Cavia porcellus; assay: Effect on contractile force of spontaneously beating atria from reserpine treated guinea pigs at the concentration of 10 e-5 M; type: functional
Cavia porcellus [29] = species: Cavia porcellus; assay: Effect on contractile force of spontaneously beating atria from reserpine treated guinea pigs at the concentration of 2 x 10 e-3 M; type: functional
Cavia porcellus [30] = species: Cavia porcellus; assay: Effect on contractile force of spontaneously beating atria from reserpine treated guinea pigs at the concentration of 5x 10 e-4 M; type: functional
Cavia porcellus [31] = species: Cavia porcellus; assay: Effect on contractile force of spontaneously beating atria from reserpine treated guinea pigs at the concentration of 5x 10 e-5 M; type: functional
Cavia porcellus [32] = species: Cavia porcellus; assay: Effect on frequency rate of spontaneously beating atria from reserpine treated guinea pigs at the concentration of 10 e-4 M; type: functional
Cavia porcellus [33] = species: Cavia porcellus; assay: Effect on frequency rate of spontaneously beating atria from reserpine treated guinea pigs at the concentration of 2 x 10 e-3 M; type: functional
Cavia porcellus [34] = species: Cavia porcellus; assay: Effect on frequency rate of spontaneously beating atria from reserpine treated guinea pigs at the concentration of 5 x 10 e-4 M; type: functional
Cavia porcellus [35] = species: Cavia porcellus; assay: Inotropic effect in electrically driven left atrium from reserpine-treated guinea pig without 8-phenyl theophylline at the concentration of 10 e-3 M; type: functional, Cardiac atrium; how it was run: as §2
Cavia porcellus [36] = species: Cavia porcellus; assay: Inotropic response in electrically driven left atrium from reserpine-treated guinea pig with VER (10 e-7) at the concentration of 10 e-5 M; type: functional, Cardiac atrium; how it was run: as §6

Structure (SMILES)	Increase (Cavia porcellus [1]) [%]	Increase (Cavia porcellus [2]) [%]	Increase (Cavia porcellus [3]) [%]	Increase (Cavia porcellus [4]) [%]	Increase (Cavia porcellus [5]) [%]	Increase (Cavia porcellus [6]) [%]	Increase (Cavia porcellus [7]) [%]	Increase (Cavia porcellus [8]) [%]	Increase (Cavia porcellus [9]) [%]	Increase (Cavia porcellus [10]) [%]	Increase (Cavia porcellus [11]) [%]	Increase (Cavia porcellus [12]) [%]	Increase (Cavia porcellus [13]) [%]	Increase (Cavia porcellus [14]) [%]	Increase (Cavia porcellus [15]) [%]	Increase (Cavia porcellus [16]) [%]	Increase (Cavia porcellus [17]) [%]	Increase (Cavia porcellus [18]) [%]	Increase (Cavia porcellus [19]) [%]	Increase (Cavia porcellus [20]) [%]	also measured
CC1CC(=O)c2ccc(O)nc2C1 (configuration not stated)	26.62	93.66	19.17	87.6	38.88	18.83	25	9.12	48.86	45.89	17.96	5.76	75.51	31.4	11.6	39.98	14.35	5.52	2.43	43.8	Increase (Cavia porcellus [21]): 14.7%; Increase (Cavia porcellus [22]): 2.45%; Increase (Cavia porcellus [23]): 46.19%; Increase (Cavia porcellus [24]): 27.6%; Increase (Cavia porcellus [25]): 15.78%; Increase (Cavia porcellus [26]): 67.12%; Increase (Cavia porcellus [27]): 46.09%; Increase (Cavia porcellus [28]): 4.28%; Increase (Cavia porcellus [29]): 80.98%; Increase (Cavia porcellus [30]): 39.48%; Increase (Cavia porcellus [31]): 18.88%; Increase (Cavia porcellus [32]): 3.29%; Increase (Cavia porcellus [33]): 26.44%; Increase (Cavia porcellus [34]): 13.45%; Increase (Cavia porcellus [35]): 56.72%; Increase (Cavia porcellus [36]): -0.32%
CC(=O)c1cc(C#N)c(O)nc1C	38.06	67.13	25.17	62.73	48.18	17.81	13.32	10.08	58.73	77.46	37.34	18.83	94.47	62.96	28.29	80.21	20.37	8.32	28.47	88.84	Increase (Cavia porcellus [21]): 55.47%; Increase (Cavia porcellus [22]): 19.5%; Increase (Cavia porcellus [23]): 42.05%; Increase (Cavia porcellus [24]): 12.61%; Increase (Cavia porcellus [25]): 5.26%; Increase (Cavia porcellus [26]): 84.6%; Increase (Cavia porcellus [27]): 65.35%; Increase (Cavia porcellus [28]): 13.9%; Increase (Cavia porcellus [29]): 64.11%; Increase (Cavia porcellus [30]): 57.22%; Increase (Cavia porcellus [31]): 27.64%; Increase (Cavia porcellus [32]): 6.62%; Increase (Cavia porcellus [33]): 22.98%; Increase (Cavia porcellus [34]): 11.61%; Increase (Cavia porcellus [35]): 56.71%; Increase (Cavia porcellus [36]): 12.63%

Reference: ChEMBL document CHEMBL1126775, “A pharmacological, crystallographic, and quantum chemical study of new inotropic agents” (J Med Chem, 1993)
